In the library only some 2.9% were active in any assay of this set; here they are far more common.
H9c2 TAG inh = inhibitors of triacylglycerol accumulation, primary screen, cell-based, uHTS, fluorescence, H9c2. H9c2 cells, Nile Red lipid (TAG) fluorescence; cells loaded with 200 µM oleic acid. actives 0.66% (n = 230,000). inhibition, % at 12.5 µM;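 active = pattern-corrected inhibition of lipid staining of at least 50% with the nuclear-stain viability signal not falling by more than 50%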;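 note: 0% = DMSO wells and 100% = triacsin C control wells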
Rev-erbA mod = modulators of Rev-erb alpha DNA binding, primary screen, biochemical, FITC-DNA, fluorescence polarization, uHTS. Nuclear receptor subfamily 1 group D member 1 (Homo sapiens), P20393. Rev-erbα–FITC-DNA binding, 90 min. activity, % at 10 µM. actives 0.79% (n = 370,000). AID 1259318, 2017;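 active = activity above about 14%, limit read from the data; passing the limit was not always enough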;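 note: 0% = DMSO wells with 35 nM protein and 100% = DMSO wells with 750 nM protein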
Target sequence (P20393 whole entry, looked up): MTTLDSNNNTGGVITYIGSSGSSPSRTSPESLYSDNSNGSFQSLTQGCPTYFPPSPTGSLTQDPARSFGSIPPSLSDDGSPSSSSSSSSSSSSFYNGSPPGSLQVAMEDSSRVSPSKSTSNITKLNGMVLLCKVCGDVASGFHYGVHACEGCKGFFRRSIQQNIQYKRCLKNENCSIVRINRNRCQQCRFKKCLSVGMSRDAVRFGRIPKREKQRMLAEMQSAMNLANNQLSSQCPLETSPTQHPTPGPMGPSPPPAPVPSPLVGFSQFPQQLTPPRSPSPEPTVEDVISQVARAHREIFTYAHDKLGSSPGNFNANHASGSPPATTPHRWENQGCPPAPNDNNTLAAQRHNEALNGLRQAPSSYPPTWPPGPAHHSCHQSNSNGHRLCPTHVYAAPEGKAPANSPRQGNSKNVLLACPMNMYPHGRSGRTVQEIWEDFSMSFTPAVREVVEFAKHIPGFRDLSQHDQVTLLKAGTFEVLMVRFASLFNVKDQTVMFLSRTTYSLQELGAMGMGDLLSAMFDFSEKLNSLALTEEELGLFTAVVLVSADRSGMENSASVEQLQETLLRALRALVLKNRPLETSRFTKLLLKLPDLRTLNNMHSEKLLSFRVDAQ
hiPSC survival = enhancers of single-cell hiPSC survival, primary screen, ATPlite luminescence | survival enhancement, % at 20 µM | actives 0.044% (n = 360,000) | 100% = ROCK inhibitor wells, 0% = DMSO | AID 602274, 2012; in the data active = survival enhancement above about 18%;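 note: cells exposed to compounds for 16 hours before the ATP read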
beta cell repl = inducers of MIN6 beta-cell proliferation, primary screen, ATP luminescence, uHTS. AID 2380, 2010. actives 0.29% (n = 330,000). proliferation, % at 10 µM. MIN6 cells proliferation, ATPlite luminescence, 48 h; cells starved in 0.2% serum; 100% = growth in 10% serum;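 active = compounds whose signal lies at least 3.5 SD above the mean of all wells on their plate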;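 note: 0% = DMSO-treated cells in low-serum medium and 100% = 10% serum control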
PG9 binder = binders of HIV-1 gp120 antibody PG9, primary screen, biochemical, TR-FRET. HIV-1 gp120 / PG9 antibody interaction. TR-FRET gp120-PG9 antibody binding. inhibition, % at 6.7 µM. actives 0.43% (n = 360,000). AID 624416, 2012; in the data active = inhibition above about 8.5%
T cruzi repl = inhibitors of intracellular T. cruzi growth, primary screen, luminescence, NIH3T3 host cells. T. cruzi beta-gal in NIH3T3, 90 h. inhibition, % (test concentration not listed). actives 1.4% (n = 300,000);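 active = mean inhibition across valid replicates above about 55%, limit read from the data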;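 note: signal also drops with host cell toxicity which is not excluded here; 0% = plate median of DMSO wells and 100% = zero luminescence signal; higher percent means less beta-gal luminescence so fewer parasites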
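System – NIH/3T3 host cells with β-galactosidase reporter T. cruzi · Doses – single 50 nL compound addition per well in DMSO · Reagent – 5000 T. cruzi trypomastigotes/well · Medium – Low-serum DMEM with 2% FBS · Timing – ≥90 h infection period, 3 h prior cell attachment · Evaluation – parasite load inhibition, % · Technique – GalScreen luminescence, 60 min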
NR1D1 mod conf = modulators of Rev-erb alpha DNA binding, confirmation, biochemical, FITC-DNA, fluorescence polarization, single point | 90 min | activation, % at 25 µM | actives 61% (n = 3,000) | shares compounds with Rev-erbA mod;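 active = activation at or above a set limit, or at least 3 SD above the negative control mean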;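 note: 0% = 35 nM protein with DMSO and 100% = 750 nM protein high control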
RORg counter = modulation of RORgamma DNA binding, dose response, counter-screen for Rev-erb alpha modulator project, biochemical, fluorescence polarization, FITC-DNA. shares compounds with Rev-erbA mod. purified RORgamma protein-FITC-DNA binding. IC50, µM. actives 8% (n = 910). AID 1259320, 2017;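 active = Compounds whose fitted half-maximal concentration for disrupting protein-DNA binding is below 10 micromolar; the record names Rev-erb in its text, so the target is in doubt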
* marks the source's active call; other numbers are inactive results.

Screening CCNC(=O)NC(=O)C(C)OC(=O)c1oc2ccc(OC)cc2c1C (stereo unspecified) returned Rev-erbA mod 23*, hiPSC survival -3, beta cell repl -3, PG9 binder 1, T cruzi repl 5 and NR1D1 mod conf 12.
For Cn1c(=NC(=O)CS(=O)(=O)c2ccccc2)sc2ccccc21 the results were H9c2 TAG inh 6, Rev-erbA mod 0, hiPSC survival 0, beta cell repl -2, PG9 binder 0 and T cruzi repl 4.
Cc1cc2cc(C)c(NCCNC(=O)c3cccs3)nc2cc1C was read as Rev-erbA mod 21*, hiPSC survival -2, beta cell repl -6, PG9 binder -3, T cruzi repl 14 and NR1D1 mod conf -7.
`O=C1COc2ccc(C(=O)CSc3nnc(Cc4ccccc4)o3)cc2N1` gave H9c2 TAG inh -8, Rev-erbA mod 18*, hiPSC survival 0, beta cell repl -1, PG9 binder 6, T cruzi repl -2 and NR1D1 mod conf 21*.
`Cc1c(C(=O)Nc2cccc(S(=O)(=O)N3CCOCC3)c2)oc2ccc(Br)cc12` gave H9c2 TAG inh 11, Rev-erbA mod 16*, hiPSC survival 5, beta cell repl -2, PG9 binder 1 and NR1D1 mod conf -2.
Screening COc1ccc(Cl)cc1/C=C/c1ccc2cccc(O)c2n1 returned Rev-erbA mod 2, hiPSC survival -1, beta cell repl -5, PG9 binder 2 and T cruzi repl 34.
CC(=O)Nc1cc(C(F)(F)F)ccc1N1CCOCC1 was read as Rev-erbA mod -5, hiPSC survival -3, beta cell repl -3, PG9 binder -1 and T cruzi repl -7.
For CC(=O)NCCc1csc(-c2ccccc2)n1 the results were Rev-erbA mod 0, hiPSC survival -3, beta cell repl -1, PG9 binder -2 and T cruzi repl -8.
For O=C(Nc1ccc2oc(-c3ccccc3F)nc2c1)c1ccc2c(c1)OCCO2 the results were Rev-erbA mod 15*, hiPSC survival -1, beta cell repl -4, PG9 binder -1, T cruzi repl 26 and NR1D1 mod conf 12.
For COc1cccc(-c2nc(CS(=O)(=O)CC(=O)NCCCc3ccccc3)c(C)o2)c1 the results were Rev-erbA mod 60*, hiPSC survival 0, beta cell repl 0, PG9 binder 4, T cruzi repl 14, NR1D1 mod conf 37* and RORg counter >40.
`COc1ccc(OC)c(NC(=O)c2sc3nc(Cc4ccccc4)cc(C(F)(F)F)c3c2N)c1` gave Rev-erbA mod 82*, hiPSC survival -4, beta cell repl -2, PG9 binder -1, T cruzi repl 0 and NR1D1 mod conf 29*.
`CCOC(=O)c1cc(-c2cc3ccccc3o2)nc2c1c(=O)[nH]c(=O)n2CCOC` gave H9c2 TAG inh 12, Rev-erbA mod 27*, hiPSC survival 8, beta cell repl 4, PG9 binder 0, T cruzi repl -1 and NR1D1 mod conf 9.
Screening COC(=O)c1ccc(N2CCC(c3cc(-c4ccc(OC)cc4)n[nH]3)CC2)c([N+](=O)[O-])c1 returned Rev-erbA mod 0, hiPSC survival 1, beta cell repl -6, PG9 binder 0 and T cruzi repl 45.
